This passage reports folding enthalpy and Tm results from the array DNA melting data of Ke et al. (doi:10.1101/2024.01.08.574731).

Data set [1] in a line: folding enthalpy; higher = less favourable; fluorescence melt of hairpins on a sequencing array, two-state fit. The note with it: sodium 0.088 M. In short, it runs like this:
(§1)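 With Cy3 and quencher oligos annealed, library hairpins on a sequenced MiSeq flow cell were imaged for Cy3 fluorescence in 50 mM Na-HEPES pH 8.0, 25 mM NaCl, in 2.5 °C steps up to 60 °C. Melting temperature and folding enthalpy were derived from bootstrapped two-state fits of signals normalised to pre-quench Cy3 and to control constructs. Four replicates were combined by inverse variance, with fitted temperatures raised by 9.35 °C to match UV melts.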

Data set [2] can be described thus: melting temperature; fluorescence melt of hairpins on a sequencing array, two-state fit, raised by 9.35 °C to match UV melts. The conditions noted are these: sodium 0.088 M. In short, it runs like this:
as §1

On to GATCTTGAGAAAGATC ((((((....)))))), for which the folding enthalpy in data set [1] was -32.1 kcal/mol. The Tm in data set [2] was 45.9 °C.
For GATCTTGATCAAGATC ((((((....)))))) the same measures were -40.9 kcal/mol and 49.7 °C.
For GATCTTGGAAAGATC ((((((...)))))), in data set [1], the folding enthalpy was -34.5 kcal/mol. For the same sequence, in data set [2], the Tm came to 51.9 °C.
For GATCTTGGACAAGATC ((((((....)))))) the same measures were -41.8 kcal/mol and 50.8 °C.
The corresponding values for GATCTTGGCTAAGATC ((((((....)))))) are -45.1 kcal/mol and 48.2 °C.
The corresponding values for GATCTTGGGTAAGATC ((((((....)))))) are -27.6 kcal/mol and 43.2 °C.
Regarding GATCTTTACAAGATC ((((((...)))))), the folding enthalpy in data set [1] is -33.2 kcal/mol. Also, in data set [2], the Tm amounted to 46.4 °C.
For GATCTTTACCAAGATC ((((((....)))))) the same measures were -29.9 kcal/mol and 42 °C.
As to GATCTTTCCAAAGATC ((((((....)))))), the folding enthalpy in data set [1] was -32.9 kcal/mol. Besides, the Tm in data set [2] worked out at 47.3 °C.
For GATCTTTCGCAAGATC ((((((....)))))) the same measures were -32.4 kcal/mol and 43.5 °C.
For GATCTTTGAAAAGATC ((((((....)))))) the same measures were -29.4 kcal/mol and 42.2 °C.
The corresponding values for GATCTTTGAGAAGATC ((((((....)))))) are -31.6 kcal/mol and 46 °C.
Take GATCTTTGCAAGATC ((((((...)))))): in data set [1], the folding enthalpy was -34.7 kcal/mol. Moreover, the Tm in data set [2] is 46.4 °C.
The corresponding values for GATCTTTGGCAAGATC ((((((....)))))) are -29 kcal/mol and 40 °C.
For GATCTTTGGGAAGATC ((((((....)))))), the folding enthalpy in data set [1] was -34.1 kcal/mol. For the same sequence, in data set [2], the Tm turned out to be 45.6 °C.
Turning to GATCTTTGTAAAGATC ((((((....)))))), in data set [1], the folding enthalpy is -34.3 kcal/mol. The Tm in data set [2] stood at 47.5 °C.
For GATCTTTGTAAGATC ((((((...)))))) the same measures were -28.8 kcal/mol and 45.5 °C.
The corresponding values for GATCTTTTCAAAGATC ((((((....)))))) are -43.6 kcal/mol and 48.7 °C.
The corresponding values for GATCTTTTGCAAGATC ((((((....)))))) are -34.8 kcal/mol and 42.8 °C.
For the sequence GATCTTTTTAAAGATC ((((((....)))))), the folding enthalpy in data set [1] was -41.4 kcal/mol. For the same sequence, the Tm in data set [2] turned out to be 49.6 °C.
The corresponding values for GATCTTTTTAAGATC ((((((...)))))) are -32.2 kcal/mol and 47.1 °C.
For GATCTTTTTGAAGATC ((((((....)))))) the same measures were -34.5 kcal/mol and 46.1 °C.
As to GATGACCCGAAAGGGATC (((..(((....)))))), in data set [1], the folding enthalpy is -11.7 kcal/mol. Also, the Tm in data set [2] was 33.2 °C.
For GATGACGAAAGTCAGATC ((((((....)))..))) the same measures were -17.8 kcal/mol and 52.1 °C.
For GATGACGAAAGTCCGATC ((((((....)))..))) the same measures were -12.8 kcal/mol and 26.8 °C.
In the case of GATGACGAAAGTCTATC ((((((....))).))), the folding enthalpy in data set [1] is -16.4 kcal/mol. Besides, in data set [2], the Tm was found to be 39 °C.
For GATGACGGAAACGTCATC (((((((....))))))) the same measures were -37.1 kcal/mol and 67.5 °C.
For GATGAGCCGAAAGGCATC (((..(((....)))))), in data set [1], the folding enthalpy is -10.2 kcal/mol. The Tm in data set [2] turned out to be 33.5 °C.
For GATGAGCGAAAGCTATC (((.(((....)))))) the same measures were -14.7 kcal/mol and 35.1 °C.
For GATGAGGCGAAAGCCATC (((..(((....)))))) the same measures were -13.1 kcal/mol and 36.3 °C.
For GATGAGGGAAACCTTGTC ((..(((....)))..)) the same measures were -15.3 kcal/mol and 28.1 °C.
Take GATGATACGAAAGTAATC (((..(((....)))))): the folding enthalpy in data set [1] is -16.5 kcal/mol. In addition, the Tm in data set [2] came to 27.5 °C.
The corresponding values for GATGATGGAAACATTATC (((.(((....))).))) are -30.4 kcal/mol and 35.5 °C.
With GATGATGGAAACATTGTC ((..(((....)))..)), in data set [1], the folding enthalpy is -27.9 kcal/mol. Besides, the Tm in data set [2] was 28.8 °C.
The corresponding values for GATGATGGAAACGTCATC (((((.(....).))))) are -29.8 kcal/mol and 46.7 °C.
The corresponding values for GATGCACGAAAGTGGATC (((.(((....))).))) are -37.5 kcal/mol and 54.9 °C.
For the sequence GATGCCACGAAAGTGATC (((..(((....)))))), in data set [1], the folding enthalpy was -9.92 kcal/mol. Further, in data set [2], the Tm stood at 20.2 °C.
The corresponding values for GATGCCCCGAAAGGGATC (((..(((....)))))) are -10.3 kcal/mol and 32.5 °C.
